Laboratory results: ChEMBL document CHEMBL4480410, “Targeting the MKK7-JNK (Mitogen-Activated Protein Kinase Kinase 7-c-Jun N-Terminal Kinase) Pathway with Covalent Inhibitors” (J Med Chem, 2019)
≈ marks a conversion by molar mass, not a printed value. Calls of active or inactive are those of the source. No cut-off for these calls is given here.

Experiments:
[1] = Inhibition of N-terminal His-tagged MKK7 beta1 S273D/T275D double mutant (unknown origin) expressed in insect cells using JNK1 K55M mutant as substrate by ADP-Glo assay; design: species or system Homo sapiens
Method in brief: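 ADP-Glo luminescence run per supplier protocol. Kinase: MKK7 beta1 (aa 1-462, TEV-cleavable N-terminal His6 tag, S273D/T275D) expressed in Sf9 insect cells, used at 20 nM. Substrate: JNK1 K55M at 5 µM. Compound dispensed acoustically; read on plate reader.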

[2] = biological target: Tyrosine-protein kinase Blk (Homo sapiens) (UniProt P51451); test: Inhibition of BLK (unknown origin) at 1 uM by proQinase-based assay relative to control
[3] = biological target: T1, Cytoplasmic tyrosine-protein kinase BMX (Homo sapiens) (UniProt P51813); test: Inhibition of BMX (unknown origin) at 1 uM by proQinase-based assay relative to control
T1 sequence (whole entry): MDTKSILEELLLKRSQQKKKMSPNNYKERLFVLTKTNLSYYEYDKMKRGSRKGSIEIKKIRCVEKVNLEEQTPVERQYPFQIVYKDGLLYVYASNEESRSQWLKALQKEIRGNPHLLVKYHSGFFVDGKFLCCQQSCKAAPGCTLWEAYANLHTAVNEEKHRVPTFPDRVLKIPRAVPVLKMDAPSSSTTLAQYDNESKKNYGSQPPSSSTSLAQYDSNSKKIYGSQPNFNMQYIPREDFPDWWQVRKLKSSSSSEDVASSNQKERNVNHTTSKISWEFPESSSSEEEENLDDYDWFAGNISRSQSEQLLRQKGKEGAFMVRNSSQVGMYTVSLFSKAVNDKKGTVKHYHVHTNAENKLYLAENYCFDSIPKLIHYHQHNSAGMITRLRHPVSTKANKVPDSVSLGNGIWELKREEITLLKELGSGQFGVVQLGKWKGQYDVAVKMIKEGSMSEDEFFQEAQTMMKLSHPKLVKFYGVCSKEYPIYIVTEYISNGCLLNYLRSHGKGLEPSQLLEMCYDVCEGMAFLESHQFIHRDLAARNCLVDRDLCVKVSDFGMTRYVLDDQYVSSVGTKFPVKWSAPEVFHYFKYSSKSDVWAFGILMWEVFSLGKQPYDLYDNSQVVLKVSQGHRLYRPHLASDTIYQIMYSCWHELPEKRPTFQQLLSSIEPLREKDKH

[4] = biological target: Serine/threonine-protein kinase mTOR (Homo sapiens) (UniProt P42345); test: Inhibition of mTOR (unknown origin) at 1 uM by proQinase-based assay relative to control
[5] = biological target: Ribosomal protein S6 kinase (Homo sapiens) (UniProt P51812+Q9UBS0+O75676+Q15349+O75582+P23443+Q9UK32+Q15418); test: Inhibition of SK6 (unknown origin) at 1 uM by proQinase-based assay relative to control; type: protein assay
[6] = biological target: T2, Dual specificity mitogen-activated protein kinase kinase 7 (Mus musculus) (UniProt Q8CE90); test: Inhibition of MKK7 in mouse DRG cells assessed as reduction in JNK phosphorylation at 1 uM after 2 hrs by Western blot analysis; type: cell-based
T2 sequence (whole entry): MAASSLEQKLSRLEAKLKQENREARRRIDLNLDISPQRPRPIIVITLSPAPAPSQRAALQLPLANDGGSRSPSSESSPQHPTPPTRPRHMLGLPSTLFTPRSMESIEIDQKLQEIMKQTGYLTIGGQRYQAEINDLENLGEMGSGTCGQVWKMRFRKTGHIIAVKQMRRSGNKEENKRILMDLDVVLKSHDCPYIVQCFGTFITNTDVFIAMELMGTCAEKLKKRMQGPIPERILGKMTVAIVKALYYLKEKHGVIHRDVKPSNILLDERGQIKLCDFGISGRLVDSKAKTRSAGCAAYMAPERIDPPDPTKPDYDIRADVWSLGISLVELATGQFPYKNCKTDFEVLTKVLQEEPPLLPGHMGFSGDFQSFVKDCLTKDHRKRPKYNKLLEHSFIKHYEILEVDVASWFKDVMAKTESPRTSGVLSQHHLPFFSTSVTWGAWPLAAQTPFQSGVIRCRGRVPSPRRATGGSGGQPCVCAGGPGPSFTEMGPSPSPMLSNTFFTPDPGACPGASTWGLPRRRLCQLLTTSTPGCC
Method in brief: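 Dissociated DRG neurons plated on laminin for 3 h, medium replaced, compound added for a further 2 h. Neurons lysed in RIPA buffer with phosphatase inhibitors. Western blots probed for phospho-cJun, cJun, phospho-JNK and JNK.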

[7] = Kinetic solubility of the compound in Hepes buffer at pH 7.4 after 90 mins; type: physicochemical; settings: read-out: Kinetic_solubility
Method in brief: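 Compound diluted from 10 mM DMSO stock to 500 µM final in 50 mM Hepes, pH 7.4, shaken 90 min at room temperature. Filtered through 0.2 µm PVDF, then OD scanned 250–500 nm in 10 nm steps. Solubility taken from AUC, normalized to a dilution in acetonitrile.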

[8] = Apparent permeability across apical to basolateral side in human Caco2 cells at 5 uM after 2 hrs by transwell membrane based assay; type: ADME, cell-based; settings: Caco-2
Method in brief: (§1)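 10 mM DMSO stock diluted to 5 µM final in HBSS pH 7.4; 2 h at 37 °C, 5% CO2 on Caco-2 monolayers grown 21 days on transwell membranes.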

[9] = Apparent permeability across basolateral to apical side in human Caco2 cells at 5 uM after 2 hrs by transwell membrane based assay; type: ADME, cell-based, Caco-2; settings: Caco-2; method in brief: as §1
[10] = Apparent permeability across basolateral to apical side in MDCK2-MDR1 cells at 10 uM after 2 hrs by transwell membrane based assay; type: ADME, cell-based, Canis lupus familiaris; settings: dog, MDCK-MDR1
Method in brief: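 Compound at 10 µM in HBSS added to apical or basolateral side of MDCKII-MDR1 monolayer, 2 h at 37 °C. Both sides quantified by LC-MS/MS; Papp A–B or B–A from receiver concentration and volume, time, membrane area and initial donor concentration.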

[11] = Stability in human plasma assessed as compound remaining at 5 uM after 1 hr by LC/MS analysis; type: ADME, cell-free; settings: read-out: Stability
Method in brief: (§2)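 Compound at 5 µM incubated 1 h at 37 °C in human or mouse plasma; percentage remaining quantified by LC/MS.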

[12] = Stability in mouse plasma assessed as compound remaining at 5 uM after 1 hr by LC/MS analysis; type: ADME, cell-free; settings: read-out: Stability; method in brief: as §2
[13] = Protein binding in mouse plasma at 5 uM after 6 hrs by LC/MS analysis; type: ADME, cell-free; settings: read-out: PPB (converted)
Method in brief: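 Equilibrium dialysis of plasma with compound at 5 µM, 6 h at 37 °C; final compound concentrations determined by LC/MS to give percent bound.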

Sequence of Tyrosine-protein kinase Blk (Homo sapiens) (P51451 2-505 limits assumed): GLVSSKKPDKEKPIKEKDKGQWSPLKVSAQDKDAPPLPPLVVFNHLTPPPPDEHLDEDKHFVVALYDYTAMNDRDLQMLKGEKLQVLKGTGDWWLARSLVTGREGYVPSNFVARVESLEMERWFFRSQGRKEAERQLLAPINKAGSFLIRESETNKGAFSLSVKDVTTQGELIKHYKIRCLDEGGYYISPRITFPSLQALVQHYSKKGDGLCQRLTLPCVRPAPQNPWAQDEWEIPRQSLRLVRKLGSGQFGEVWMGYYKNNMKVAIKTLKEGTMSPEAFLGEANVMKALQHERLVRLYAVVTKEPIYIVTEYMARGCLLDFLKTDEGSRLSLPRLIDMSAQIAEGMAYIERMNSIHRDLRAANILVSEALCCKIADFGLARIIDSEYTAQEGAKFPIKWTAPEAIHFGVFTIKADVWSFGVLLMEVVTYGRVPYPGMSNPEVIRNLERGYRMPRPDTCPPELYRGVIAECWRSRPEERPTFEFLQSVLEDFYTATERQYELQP

## C=CC(=O)N1CCC[C@@H](n2nc(-c3cn(-c4ccc(C(C)=O)cc4)nn3)c3c(N)ncnc32)C1
[1]
  IC50: 0.01 µM
[2]
  inhibition: > 50%
[3]
  inhibition: > 50%
[4]
  inhibition: > 50%
[5]
  inhibition: > 50%
[6]
  inhibition: Active
[7]
  solubility kinetic at 1.5 h: 8 µM (≈ 3.66 µg/mL)
[8]
  Papp A→B at 2 h, 5 µM: 20 ×10⁻⁶ cm/s
[9]
  Papp B→A at 2 h, 5 µM: 13 ×10⁻⁶ cm/s
[10]
  Papp B→A at 2 h, 10 µM: 4 ×10⁻⁶ cm/s
[11]
  remaining at 1 h, 5 µM: > 99%
[12]
  remaining at 1 h, 5 µM: 70.4%
[13]
  fraction unbound at 6 h, 5 µM: 0.073
